# Results as given in ChEMBL document CHEMBL1154100, “Tetrahydroisoquinolines as dopaminergic ligands: 1-Butyl-7-chloro-6-hydroxy-tetrahydroisoquinoline, a new compound with antidepressant-like activity in mice” (Bioorg Med Chem, 2009).
# The source made the active and inactive calls. The rule behind the calls is not given here.
# Key:
# D(1A) dopamine receptor = D(1A) dopamine receptor (Rattus norvegicus, UniProt P18901); assay: Displacement of [3H]SCH23390 from dopamine D1 receptor in Wistar rat striatal membrane by liquid scintillation counting; assay type: cell membranes, Striatum
# Method in brief: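 Female Wistar rat striatum homogenized in 50 mM Tris-HCl pH 7.4, then washed twice at 49,000g. Membranes were resuspended in Tris-ions buffer (NaCl, CaCl2, KCl, MgCl2, 0.1% ascorbate). [3H]-SCH23390 displacement was read by filtration and scintillation counting. Ki was derived using KD 0.36 nM; 3–6 independent runs in duplicate, mean SEM.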
# D(2) dopamine receptor = D(2) dopamine receptor (Rattus norvegicus, UniProt P61169); assay: Displacement of [3H]raclopride from dopamine D2 receptor in Wistar rat striatal membrane by liquid scintillation counting; assay type: cell membranes, Striatum; conditions: read-out: pKi (converted)
# Method in brief: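 Striata from female Wistar rats (200–220 g) were homogenized in 50 mM Tris-HCl (pH 7.4) and centrifuged twice at 49,000g for 15 min at 4 °C. Membranes were resuspended in Tris buffer containing 120 mM NaCl, 2 mM CaCl₂, 5 mM KCl, 1 mM MgCl₂ and 0.1% ascorbic acid (pH 7.4). Samples were filtered, washed with cold buffer and counted by scintillation. Ki was derived using a [³H]raclopride KD of 1,25 nM, from 3–6 determinations run in duplicate.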
# Rattus norvegicus = organism: Rattus norvegicus; assay: Selectivity for Wistar rat dopamine D2 receptor over Wistar rat dopamine D1 receptor
# [1] = target: Sodium-dependent dopamine transporter (Rattus norvegicus) (UniProt P23977); assay: Inhibition of DAT in Wistar rat striatal synaptosomes at 100 uM by [3H]dopamine uptake assay; assay type: subcellular; conditions: Brain
# Method in brief: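 Synaptosomes were prepared from female Wistar rat striatum at 0–4 °C. Tissue was homogenized in 0.32 M sucrose, spun twice at 1000g for 10 min, and the pooled supernatants were spun at 16,000g for 30 min. The pellet was taken up in Krebs medium (pH 7.6, with glucose). Samples were preincubated for 10 min at 37 °C with pargyline, then given 0.5 nM final [³H]dopamine for 10 min. Uptake was stopped by ice-cold dilution and rapid fiberglass filtration.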
# Mus musculus [2] = assay: Antidepressant-like activity in NMRI mouse assessed as increase in locomotor activity at 0.01 mg/kg, ip after 6 mins by photoelectronic actimeter method; assay type: functional; conditions: route intraperitoneal
# Method in brief: (§1)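 Naive male NMRI mice (25–30 g), n = 10/group; single ip injection (10 mL/kg, saline vehicle) 30 min before test, during the dark phase. Photoelectronic actimeter with two perpendicular infrared beams; beam crossings counted cumulatively at 6-min intervals over a 30-min session. Vs vehicle by ANOVA and Fisher PLSD; mean SD.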
# Mus musculus [3] = assay: Antidepressant-like activity in NMRI mouse assessed as increase in locomotor activity at 0.01 mg/kg, ip after 12 mins by photoelectronic actimeter method; assay type: functional; conditions: route intraperitoneal; method in brief: as §1
# Mus musculus [4] = assay: Antidepressant-like activity in NMRI mouse assessed as increase in locomotor activity at 0.01 mg/kg, ip after 18 mins by photoelectronic actimeter method; assay type: functional; conditions: route intraperitoneal; method in brief: as §1
# Mus musculus [5] = assay: Antidepressant-like activity in NMRI mouse assessed as increase in locomotor activity at 0.01 mg/kg, ip after 24 mins by photoelectronic actimeter method; assay type: functional; conditions: route intraperitoneal; method in brief: as §1
# Mus musculus [6] = assay: Antidepressant-like activity in NMRI mouse assessed as increase in locomotor activity at 0.01 mg/kg, ip after 30 mins by photoelectronic actimeter method; assay type: functional; conditions: route intraperitoneal; method in brief: as §1
# Mus musculus [7] = assay: Antidepressant-like activity in NMRI mouse assessed as increase in locomotor activity at 0.04 mg/kg, ip after 6 mins by photoelectronic actimeter method; assay type: functional; conditions: route intraperitoneal; method in brief: as §1
# Mus musculus [8] = assay: Antidepressant-like activity in NMRI mouse assessed as increase in locomotor activity at 0.04 mg/kg, ip after 12 mins by photoelectronic actimeter method; assay type: functional; conditions: route intraperitoneal; method in brief: as §1
# Mus musculus [9] = assay: Antidepressant-like activity in NMRI mouse assessed as increase in locomotor activity at 0.04 mg/kg, ip after 18 mins by photoelectronic actimeter method; assay type: functional; conditions: route intraperitoneal; method in brief: as §1
# Mus musculus [10] = assay: Antidepressant-like activity in NMRI mouse assessed as increase in locomotor activity at 0.04 mg/kg, ip after 24 mins by photoelectronic actimeter method; assay type: functional; conditions: route intraperitoneal; method in brief: as §1
# Mus musculus [11] = assay: Antidepressant-like activity in NMRI mouse assessed as increase in locomotor activity at 0.04 mg/kg, ip after 30 mins by photoelectronic actimeter method; assay type: functional; conditions: route intraperitoneal; method in brief: as §1
# Mus musculus [12] = assay: Antidepressant-like activity in NMRI mouse assessed as increase in locomotor activity at 0.2 mg/kg, ip after 6 mins by photoelectronic actimeter method; assay type: functional; conditions: route intraperitoneal; method in brief: as §1
# Mus musculus [13] = assay: Antidepressant-like activity in NMRI mouse assessed as increase in locomotor activity at 0.2 mg/kg, ip after 12 mins by photoelectronic actimeter method; assay type: functional; conditions: route intraperitoneal; method in brief: as §1
# Mus musculus [14] = assay: Antidepressant-like activity in NMRI mouse assessed as increase in locomotor activity at 0.2 mg/kg, ip after 18 mins by photoelectronic actimeter method; assay type: functional; conditions: route intraperitoneal; method in brief: as §1
# Mus musculus [15] = assay: Antidepressant-like activity in NMRI mouse assessed as increase in locomotor activity at 0.2 mg/kg, ip after 24 mins by photoelectronic actimeter method; assay type: functional; conditions: route intraperitoneal; method in brief: as §1
# Mus musculus [16] = assay: Antidepressant-like activity in NMRI mouse assessed as increase in locomotor activity at 0.2 mg/kg, ip after 30 mins by photoelectronic actimeter method; assay type: functional; conditions: route intraperitoneal; method in brief: as §1
# Mus musculus [17] = assay: Antidepressant-like activity in NMRI mouse assessed as increase in locomotor activity at 1 mg/kg, ip after 6 mins by photoelectronic actimeter method; assay type: functional; conditions: route intraperitoneal; method in brief: as §1
# Mus musculus [18] = assay: Antidepressant-like activity in NMRI mouse assessed as increase in locomotor activity at 1 mg/kg, ip after 12 mins by photoelectronic actimeter method; assay type: functional; conditions: route intraperitoneal; method in brief: as §1
# Mus musculus [19] = assay: Antidepressant-like activity in NMRI mouse assessed as increase in locomotor activity at 1 mg/kg, ip after 18 mins by photoelectronic actimeter method; assay type: functional; conditions: route intraperitoneal; method in brief: as §1
# Mus musculus [20] = assay: Antidepressant-like activity in NMRI mouse assessed as increase in locomotor activity at 1 mg/kg, ip after 24 mins by photoelectronic actimeter method; assay type: functional; conditions: route intraperitoneal; method in brief: as §1
# Mus musculus [21] = assay: Antidepressant-like activity in NMRI mouse assessed as increase in locomotor activity at 1 mg/kg, ip after 30 mins by photoelectronic actimeter method; assay type: functional; conditions: route intraperitoneal; method in brief: as §1
# Mus musculus [22] = assay: Antidepressant-like activity in NMRI mouse assessed as increase in locomotor activity at 5 mg/kg, ip after 6 mins by photoelectronic actimeter method; assay type: functional; conditions: route intraperitoneal; method in brief: as §1
# Mus musculus [23] = assay: Antidepressant-like activity in NMRI mouse assessed as increase in locomotor activity at 5 mg/kg, ip after 12 mins by photoelectronic actimeter method; assay type: functional; conditions: route intraperitoneal; method in brief: as §1
# Mus musculus [24] = assay: Antidepressant-like activity in NMRI mouse assessed as increase in locomotor activity at 5 mg/kg, ip after 18 mins by photoelectronic actimeter method; assay type: functional; conditions: route intraperitoneal; method in brief: as §1
# Mus musculus [25] = assay: Antidepressant-like activity in NMRI mouse assessed as increase in locomotor activity at 5 mg/kg, ip after 24 mins by photoelectronic actimeter method; assay type: functional; conditions: route intraperitoneal; method in brief: as §1
# Mus musculus [26] = assay: Antidepressant-like activity in NMRI mouse assessed as increase in locomotor activity at 5 mg/kg, ip after 30 mins by photoelectronic actimeter method; assay type: functional; conditions: route intraperitoneal; method in brief: as §1
# Mus musculus [27] = assay: Antidepressant-like activity in NMRI mouse assessed as increase in locomotor activity at 25 mg/kg, ip after 6 mins by photoelectronic actimeter method; assay type: functional; conditions: route intraperitoneal; method in brief: as §1
# Mus musculus [28] = assay: Antidepressant-like activity in NMRI mouse assessed as increase in locomotor activity at 25 mg/kg, ip after 12 mins by photoelectronic actimeter method; assay type: functional; conditions: route intraperitoneal; method in brief: as §1
# Mus musculus [29] = assay: Antidepressant-like activity in NMRI mouse assessed as increase in locomotor activity at 25 mg/kg, ip after 18 mins by photoelectronic actimeter method; assay type: functional; conditions: route intraperitoneal; method in brief: as §1
# Mus musculus [30] = assay: Antidepressant-like activity in NMRI mouse assessed as increase in locomotor activity at 25 mg/kg, ip after 24 mins by photoelectronic actimeter method; assay type: functional; conditions: route intraperitoneal; method in brief: as §1
# Mus musculus [31] = assay: Antidepressant-like activity in NMRI mouse assessed as increase in locomotor activity at 25 mg/kg, ip after 30 mins by photoelectronic actimeter method; assay type: functional; conditions: route intraperitoneal; method in brief: as §1
# Mus musculus [32] = assay: Antidepressant-like activity in NMRI mouse assessed as increase in locomotor activity at 0.2 mg/kg, ip by photoelectronic actimeter method in presence of D2 receptor antagonist haloperidol; assay type: functional, organism-based; parameters: dose 0.2 mg/kg
# Method in brief: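 Male NMRI mice, n = 10/group. Haloperidol 0.03 mg/kg sc given just before ip test compound (0.2 mg/kg) or saline, 30 min before testing. Spontaneous locomotion was counted as infrared beam crossings in a photoelectric actimeter over 30 min. Groups were compared by Fisher PLSD; mean SD.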
# Mus musculus [33] = assay: Antidepressant-like activity in NMRI mouse assessed as reduction in immobility time at 0.01 mg/kg, ip by forced swimming test; assay type: functional, organism-based; parameters: dose 0.01 mg/kg
# Method in brief: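 Male NMRI mice, 10/group, not pre-tested; ip dosing in saline 30 min before test. Each mouse swam 6 min in a cylinder (12 cm diameter, 13 cm water, 23–24 °C). Immobility was scored over the last 4 min after a 2-min delay. Imipramine 16 mg/kg was the reference. Analysis by ANOVA with Fisher PLSD.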
# Mus musculus [34] = assay: Antidepressant-like activity in NMRI mouse assessed as reduction in immobility time at 0.01 mg/kg, ip by forced swimming test in presence of D2 receptor antagonist haloperidol; assay type: functional, organism-based; parameters: dose 0.01 mg/kg
# Method in brief: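 Male NMRI mice, 10/group. Haloperidol 0.03 mg/kg sc was injected just before ip test compound, 30 min before a 6-min forced swim (water 23–24 °C, depth 13 cm). Immobility was measured during the final 4 min. Analysis by ANOVA with Fisher PLSD.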
# D(1A) dopamine receptor, sequence (P18901 whole entry): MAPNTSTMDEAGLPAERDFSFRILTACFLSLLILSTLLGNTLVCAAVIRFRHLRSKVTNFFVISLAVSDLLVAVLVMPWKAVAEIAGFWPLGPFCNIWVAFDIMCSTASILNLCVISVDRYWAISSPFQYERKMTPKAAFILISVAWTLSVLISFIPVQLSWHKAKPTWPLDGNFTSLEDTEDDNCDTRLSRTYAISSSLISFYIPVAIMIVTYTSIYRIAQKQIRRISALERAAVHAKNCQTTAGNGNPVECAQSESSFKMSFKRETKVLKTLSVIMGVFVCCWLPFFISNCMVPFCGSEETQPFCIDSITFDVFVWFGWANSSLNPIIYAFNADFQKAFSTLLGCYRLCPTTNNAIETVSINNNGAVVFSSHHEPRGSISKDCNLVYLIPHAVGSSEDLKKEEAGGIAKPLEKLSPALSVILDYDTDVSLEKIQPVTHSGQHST
# D(2) dopamine receptor, sequence (P61169 whole entry): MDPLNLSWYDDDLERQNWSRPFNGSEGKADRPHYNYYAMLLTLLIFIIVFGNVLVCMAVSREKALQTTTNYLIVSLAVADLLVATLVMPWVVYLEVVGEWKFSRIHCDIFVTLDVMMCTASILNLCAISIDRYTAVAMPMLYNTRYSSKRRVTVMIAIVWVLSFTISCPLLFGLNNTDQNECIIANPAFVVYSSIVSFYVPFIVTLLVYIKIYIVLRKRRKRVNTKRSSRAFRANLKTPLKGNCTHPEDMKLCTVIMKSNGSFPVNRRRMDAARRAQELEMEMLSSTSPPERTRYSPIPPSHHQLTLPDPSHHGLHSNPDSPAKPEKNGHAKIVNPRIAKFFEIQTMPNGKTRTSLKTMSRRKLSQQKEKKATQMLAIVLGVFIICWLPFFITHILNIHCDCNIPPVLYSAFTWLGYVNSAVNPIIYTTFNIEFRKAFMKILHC
# Sodium-dependent dopamine transporter (Rattus norvegicus), sequence (P23977 whole entry): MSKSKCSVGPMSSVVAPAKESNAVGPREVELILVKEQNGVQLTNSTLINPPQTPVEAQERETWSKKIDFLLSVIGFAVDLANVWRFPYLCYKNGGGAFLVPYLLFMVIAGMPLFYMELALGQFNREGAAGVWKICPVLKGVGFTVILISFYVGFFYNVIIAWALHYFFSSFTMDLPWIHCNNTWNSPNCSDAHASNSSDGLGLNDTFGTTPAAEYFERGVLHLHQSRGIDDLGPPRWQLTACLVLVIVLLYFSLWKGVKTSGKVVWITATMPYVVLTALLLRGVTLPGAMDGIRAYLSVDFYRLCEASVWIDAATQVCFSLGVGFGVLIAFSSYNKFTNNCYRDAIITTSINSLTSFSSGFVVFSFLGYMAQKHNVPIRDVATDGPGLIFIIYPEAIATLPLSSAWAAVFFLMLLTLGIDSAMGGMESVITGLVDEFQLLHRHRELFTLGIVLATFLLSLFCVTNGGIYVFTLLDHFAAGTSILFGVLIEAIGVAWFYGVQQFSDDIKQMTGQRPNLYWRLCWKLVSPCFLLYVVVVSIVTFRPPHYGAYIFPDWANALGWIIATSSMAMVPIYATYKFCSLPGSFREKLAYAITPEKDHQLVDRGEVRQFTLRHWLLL
compound,measurement,setting,value
COc1cc2c(cc1Cl)CCNC2Cc1ccccc1 (stereo unspecified),Ki,D(1A) dopamine receptor,2360 nM
same,Ki,D(2) dopamine receptor,968 nM
same,fold change (FC),Rattus norvegicus,5
same,Activity,[1],inactive
CN1CCc2cc(Cl)c(O)cc2C1c1ccccc1 (stereo unspecified),Ki,D(1A) dopamine receptor,40.3 nM
same,Ki,D(2) dopamine receptor,504 nM
same,fold change (FC),Rattus norvegicus,0.07
same,Activity,[1],inactive
CCCCC1c2cc(O)c(Cl)cc2CCN1C (stereo unspecified),Ki,D(1A) dopamine receptor,1140 nM
same,Ki,D(2) dopamine receptor,395 nM
same,fold change (FC),Rattus norvegicus,2.3
same,Activity,[1],inactive
COc1cc2c(cc1Cl)CCN(C)C2c1ccccc1 (stereo unspecified),Ki,D(1A) dopamine receptor,815 nM
same,Ki,D(2) dopamine receptor,2140 nM
same,fold change (FC),Rattus norvegicus,0.3
same,Activity,[1],inactive
CCCCC1NCCc2cc(O)c(Cl)cc21 (stereo unspecified),Ki,D(1A) dopamine receptor,3230 nM
same,Ki,D(2) dopamine receptor,60.3 nM
same,fold change (FC),Rattus norvegicus,49
same,Activity,[1],inactive
same,Activity,Mus musculus [2],72
same,Activity,Mus musculus [3],105
same,Activity,Mus musculus [4],133
same,Activity,Mus musculus [5],147
same,Activity,Mus musculus [6],153
same,Activity,Mus musculus [7],102
same,Activity,Mus musculus [8],142
same,Activity,Mus musculus [9],170
same,Activity,Mus musculus [10],185
same,Activity,Mus musculus [11],200
same,Activity,Mus musculus [12],115
same,Activity,Mus musculus [13],186
same,Activity,Mus musculus [14],219
same,Activity,Mus musculus [15],255
same,Activity,Mus musculus [16],277
same,Activity,Mus musculus [17],122
same,Activity,Mus musculus [18],200
same,Activity,Mus musculus [19],257
same,Activity,Mus musculus [20],307
same,Activity,Mus musculus [21],340
same,Activity,Mus musculus [22],153
same,Activity,Mus musculus [23],276
same,Activity,Mus musculus [24],345
same,Activity,Mus musculus [25],411
same,Activity,Mus musculus [26],464
same,Activity,Mus musculus [27],170
same,Activity,Mus musculus [28],260
same,Activity,Mus musculus [29],319
same,Activity,Mus musculus [30],367
same,Activity,Mus musculus [31],426
same,Activity,Mus musculus [32],inactive
same,Activity,Mus musculus [33],Active
same,Activity,Mus musculus [34],inactive
CN1CCc2cc(Cl)c(O)cc2C1Cc1ccccc1 (stereo unspecified),Ki,D(1A) dopamine receptor,111 nM
same,Ki,D(2) dopamine receptor,207 nM
same,fold change (FC),Rattus norvegicus,0.6
same,Activity,[1],inactive
CCCCC1NCCc2cc(Cl)c(OC)cc21 (stereo unspecified),Ki,D(1A) dopamine receptor,17300 nM
same,Ki,D(2) dopamine receptor,780 nM
same,fold change (FC),Rattus norvegicus,20
same,Activity,[1],inactive
